{"source": "ChEMBL document CHEMBL1128325", "about": "“Microsphere formation in a series of derivatized alpha-amino acids: properties, molecular modeling, and oral delivery of salmon calcitonin” (J Med Chem, 1995)", "assay": "Partition coefficient (logP)", "assay_type": "physicochemical", "details": "octanol/water", "method_in_brief": "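Computed rather than measured: derived from the reported experimental log P values of the parent amino acids by adding fragment constants for the N-substituent.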", "data": [{"smiles": "CC(C)C(NS(=O)(=O)c1ccccc1)C(=O)O", "note": "(stereo unspecified)", "values": [{"measurement": "logP", "setting": "read-out: logP", "result": -1.8}]}, {"smiles": "CC(C)CC(NS(=O)(=O)c1ccccc1)C(=O)O", "note": "(stereo unspecified)", "values": [{"measurement": "logP", "setting": "read-out: logP", "result": -1.69}]}, {"smiles": "O=C(O)CCC(NC(=O)c1ccccc1)C(=O)O", "note": "(stereo unspecified)", "values": [{"measurement": "logP", "setting": "read-out: logP", "result": -2.29}]}, {"smiles": "O=C(CC(=O)c1ccccc1)NC(Cc1ccccc1)C(=O)O", "note": "(stereo unspecified)", "values": [{"measurement": "logP", "setting": "read-out: logP", "result": -1.34}]}, {"smiles": "O=C(O)C(CO)NS(=O)(=O)c1ccccc1", "note": "(stereo unspecified)", "values": [{"measurement": "logP", "setting": "read-out: logP", "result": -3.98}]}, {"smiles": "O=C(NC(Cc1ccccc1)C(=O)O)c1ccccc1O", "note": "(stereo unspecified)", "values": [{"measurement": "logP", "setting": "read-out: logP", "result": -0.53}]}, {"smiles": "CC(C)CC(NC(=O)c1ccccc1)C(=O)O", "note": "(stereo unspecified)", "values": [{"measurement": "logP", "setting": "read-out: logP", "result": -0.91}]}, {"smiles": "O=C(O)C(Cc1ccccc1)NS(=O)(=O)c1ccccc1", "note": "(stereo unspecified)", "values": [{"measurement": "logP", "setting": "read-out: logP", "result": -1.41}]}, {"smiles": "CN(C)C(Cc1ccccc1)C(=O)O", "note": "(stereo unspecified)", "values": [{"measurement": "logP", "setting": "read-out: logP", "result": -0.43}]}, {"smiles": "COC(=O)C(Cc1ccccc1)NC(=O)c1ccccc1", "note": "(stereo unspecified)", "values": [{"measurement": "logP", "setting": "read-out: logP", "result": -0.13}]}, {"smiles": "CC(=O)NC(Cc1ccccc1)C(=O)O", "note": "(stereo unspecified) [AFALANINE]", "values": [{"measurement": "logP", "result": -0.7}]}, {"smiles": "CC(NC(=O)c1ccccc1)C(=O)O", "note": "(stereo unspecified)", "values": [{"measurement": "logP", "setting": "read-out: logP", "result": -2.14}]}, {"smiles": "O=C(Cc1ccccc1)NC(Cc1ccccc1)C(=O)O", "note": "(stereo unspecified)", "values": [{"measurement": "logP", "setting": "read-out: logP", "result": -0.13}]}, {"smiles": "NC(=O)C(Cc1ccccc1)NC(=O)c1ccccc1", "note": "(stereo unspecified)", "values": [{"measurement": "logP", "setting": "read-out: logP", "result": -1.89}]}, {"smiles": "O=C(NC(Cc1ccccc1)C(=O)O)c1ccccc1", "note": "(stereo unspecified)", "values": [{"measurement": "logP", "setting": "read-out: logP", "result": -0.63}]}, {"smiles": "O=C(NCCCC(NC(=O)c1ccccc1)C(=O)O)c1ccccc1", "note": "(stereo unspecified)", "values": [{"measurement": "logP", "setting": "read-out: logP", "result": -1.29}]}, {"smiles": "O=C([O-])CNC(=O)c1ccccc1.[Na+]", "values": [{"measurement": "logP", "setting": "read-out: logP", "result": -2.68}]}, {"smiles": "O=C(NCCCCC(NC(=O)c1ccccc1)C(=O)O)c1ccccc1", "note": "(stereo unspecified)", "values": [{"measurement": "logP", "setting": "read-out: logP", "result": -1.22}]}, {"smiles": "O=C(O)CC(NC(=O)c1ccccc1)C(=O)O", "note": "(stereo unspecified)", "values": [{"measurement": "logP", "setting": "read-out: logP", "result": -2.79}]}, {"smiles": "CC(C)C(NC(=O)c1ccccc1)C(=O)O", "note": "(stereo unspecified)", "values": [{"measurement": "logP", "setting": "read-out: logP", "result": -1.3}]}, {"smiles": "O=C(NC(Cc1ccc(O)cc1)C(=O)O)c1ccccc1", "note": "(stereo unspecified)", "values": [{"measurement": "logP", "setting": "read-out: logP", "result": -2.24}]}, {"smiles": "NCCCCC(NC(=O)c1ccccc1)C(=O)O", "note": "(stereo unspecified)", "values": [{"measurement": "logP", "setting": "read-out: logP", "result": -2.02}]}, {"smiles": "O=C(NC(Cc1ccccc1)C(=O)O)OCc1ccccc1", "note": "(stereo unspecified)", "values": [{"measurement": "logP", "setting": "read-out: logP", "result": -1.11}]}, {"smiles": "O=CNC(Cc1ccccc1)C(=O)O", "note": "(stereo unspecified)", "values": [{"measurement": "logP", "setting": "read-out: logP", "result": -1.21}]}, {"smiles": "O=C(NC(Cc1ccccc1)C(=O)O)C1CCCCC1", "note": "(stereo unspecified)", "values": [{"measurement": "logP", "setting": "read-out: logP", "result": -0.27}]}, {"smiles": "O=C(NC(Cc1ccccc1)C(=O)O)C1CCCC1", "note": "(stereo unspecified)", "values": [{"measurement": "logP", "setting": "read-out: logP", "result": -0.77}]}, {"smiles": "NCCCC(NC(=O)c1ccccc1)C(=O)O", "note": "(stereo unspecified)", "values": [{"measurement": "logP", "setting": "read-out: logP", "result": -2.09}]}, {"smiles": "CC(=O)NC(Cc1ccccc1)C(N)=O", "note": "(stereo unspecified)", "values": [{"measurement": "logP", "setting": "read-out: logP", "result": -1.76}]}, {"smiles": "CNC(Cc1ccccc1)C(=O)O", "note": "(stereo unspecified)", "values": [{"measurement": "logP", "setting": "read-out: logP", "result": -0.93}]}, {"smiles": "NCCCCC(NS(=O)(=O)c1ccccc1)C(=O)O", "note": "(stereo unspecified)", "values": [{"measurement": "logP", "setting": "read-out: logP", "result": -2.8}]}, {"smiles": "COC(=O)C(Cc1ccccc1)NC(C)=O", "note": "(stereo unspecified)", "values": [{"measurement": "logP", "setting": "read-out: logP", "result": -0.2}]}]}
